Reference: ChEMBL document CHEMBL3352586, “Pyridyl benzamides as a novel class of potent inhibitors for the kinetoplastid Trypanosoma brucei” (J Med Chem, 2014)
≈ marks a conversion by molar mass, not a printed value.

How the values were obtained:
[1] = system: Trypanosoma brucei brucei; test: Antimicrobial activity against bloodstream form of Trypanosoma brucei brucei 427 after 48 hrs by alamar blue assay; format: functional, organism-based; conditions: Trypanosoma brucei, 427, 48 h
[2] = Selectivity index, ratio of IC50 for HEK293 cells to IC50 for Trypanosoma brucei brucei 427; format: toxicity, cell-based; conditions: human, read-out: Ratio IC50
[3] = system: Trypanosoma brucei brucei; test: Antimicrobial activity against bloodstream form of Trypanosoma brucei brucei 427 at 10 uM after 48 hrs by alamar blue assay; format: functional; conditions: Trypanosoma brucei, 427, 48 h
Plasmodium falciparum = test: Antimicrobial activity against erythrocytic stage of Plasmodium falciparum NF54 infected in human washed RBC assessed as [3H]-hypoxanthine incorporation incubated for 48 hrs prior to [3H]-hypoxanthine addition measured after 24 hrs by liquid scintillation counting analysis; format: functional, organism-based
[4] = system: Trypanosoma brucei rhodesiense; test: Antimicrobial activity against bloodstream form of Trypanosoma brucei rhodesiense STIB 900 after 70 hrs by alamar blue assay; format: functional, organism-based; conditions: STIB 900, 70 h
In short: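 Trypanosoma brucei rhodesiense STIB 900 bloodstream-form trypomastigotes, with melarsoprol as reference drug.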

Trypanosoma cruzi = test: Antimicrobial activity against amastigote form of Trypanosoma cruzi Tulahuen C2C4 infected in rat L6 cells after 96 hrs by microscopic analysis; conditions: Tulahuen C2C4, L6, 96 h
L6 = test: Cytotoxicity against rat L6 cells after 70 hrs by alamar blue assay; format: cell-based; conditions: L6, 70 h
In short: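 Cytotoxicity on the rat skeletal myoblast L-6 strain, with podophyllotoxin as reference drug.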

Leishmania donovani = test: Antimicrobial activity against amastigote form of Leishmania donovani MHOM/ET/67/L82 after 70 hrs by alamar blue assay; format: functional, organism-based; conditions: MHOM/ET/67/L82, 70 h
In short: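 Leishmania donovani MHOM-ET-67/L82 axenic amastigotes, with miltefosine as reference drug.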

[5] = Kinetic solubility of the compound at 10 mg/ml at pH 2 by nephelometry; format: physicochemical; conditions: buffer, read-out: Kinetic_solubility
In short: (§1)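 Kinetic solubility was read by nephelometry at pH 2 and pH 6.5 and reported as μg/mL ranges.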

[6] = Plasma protein binding in human […] by chromatographic method; format: ADME, cell-free; conditions: read-out: PPB (converted)
In short: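 Human plasma protein binding was estimated by a chromatographic method.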

Liver microsome = test: Intrinsic clearance in human liver microsomes at 1 uM after 60 mins by LC-MS analysis; format: ADME; conditions: 1 h
In short: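 In vitro intrinsic clearance was measured in human liver microsomes and expressed per mg protein. A hepatic extraction ratio (E_H) was predicted from the in vitro data.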

[7] = Partition coefficient, log D of the compound at pH 7.4 by HPLC method; format: physicochemical; conditions: octanol/water
In short: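 Distribution coefficient at pH 7.4 was measured chromatographically.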

[8] = Kinetic solubility of the compound at 10 mg/ml at pH 6.5 by nephelometry; format: physicochemical; conditions: buffer, read-out: Kinetic_solubility; in short: as §1

IC50 [1]	Structure (SMILES)	selectivity ratio [2]	inhibition at 10 µM [3]	also measured
2.74 µM	CCc1ccccc1C(=O)Nc1ccccn1	30	–	–
–	Cc1ccccc1C(=O)Nc1ncco1	–	< 10%	–
–	Cc1ccccc1C(=O)Nc1ccncn1	–	< 10%	–
–	CCN(CC)CCCC(C)Nc1ccnc2cc(Cl)ccc12 (stereo not drawn) [CHLOROQUINE]	–	–	EC50 (Plasmodium falciparum): 0.11 µg/mL (≈ 0.344 µM)
–	Cc1cc(NC(=O)c2ccccc2C)no1	–	< 10%	–
9.07 µM	O=C(Nc1ccccn1)c1ccccc1	9.2	–	–
–	Cc1ccccc1C(=O)Nc1cccc(Cl)n1	–	< 10%	–
–	CCCCCN(C(=O)c1ccccc1C)c1ccccn1	–	17%	–
–	Cc1ccc(C)c(C(=O)Nc2ccccn2)c1	–	22%	–
–	Cc1ccccc1C(=O)Nc1ncccc1C	–	34%	–
–	Cc1ccccc1C(=O)Nc1nncs1	–	< 10%	–
–	Cc1ncccc1C(=O)Nc1ccccn1	–	21%	–
–	Cc1ccccc1C(=O)Nc1nc[nH]n1	–	< 10%	–
2.3 µM	COc1ccc(NC(=O)c2cccc(F)c2C)nc1	4	–	–
–	Cc1ccccc1C(=O)Nc1cccc(C#Cc2ccccc2)n1	–	< 10%	–
–	CCC/C=C/c1ccc(NC(=O)c2ccccc2C)nc1	–	19%	–
–	Cc1ccccc1C(=O)Nc1cnccn1	–	35%	–
3.03 µM	Cc1ccccc1C(=O)Nc1ccccn1	27.5	80%	IC50 (Plasmodium falciparum): 36 µM; IC50 [4]: 2.1 µM; IC50 (Trypanosoma cruzi): 152 µM; IC50 (L6): 156 µM; IC50 (Leishmania donovani): 48 µM
0.1 µM	Cc1c(F)cccc1C(=O)Nc1cc(F)ccn1	851	–	–
0.51 µM	Cc1ccccc1C(=O)Nc1cc(F)ccn1	168	–	–
–	O=C(Nc1ccccn1)c1ccccc1I	–	38%	–
6 µM	CCC/C=C/c1cccc(NC(=O)c2ccccc2C)n1	> 3	–	–

IC50 [1]	Structure (SMILES)	selectivity ratio [2]	inhibition at 10 µM [3]	also measured
–	CCCCN(C(=O)c1ccccc1C)c1ccccn1	–	11%	–
4.6 µM	Cc1ccccc1C(=O)Nc1cccc(N)n1	> 19	–	–
–	O=C(Nc1ccccn1)c1ccccc1C(F)(F)F	–	< 10%	–
0.53 µM	Cc1c(C(=O)Nc2cc(Cl)ccn2)ccc(F)c1F	160	–	–
3.8 µM	COc1ccc(NC(=O)c2ccccc2C)nc1	> 22	–	solubility kinetic [5]: > 100 µg/mL; fraction unbound [6]: 0.399; CLint (Liver microsome): 23 µL/min/mg; logD [7]: 2.5; solubility kinetic [8]: 12.5 µg/mL (≈ 51.6 µM)
0.19 µM	Cc1c(C(=O)Nc2cc(F)ccn2)ccc(F)c1F	450	–	–
–	Cc1ccccc1C(=O)Nc1ncccn1	–	< 10%	solubility kinetic [5]: 6.3 µg/mL (≈ 29.5 µM); fraction unbound [6]: 0.024; logD [7]: 3.9; solubility kinetic [8]: 6.3 µg/mL (≈ 29.5 µM)
2 µM	Cc1ccccc1C(=O)Nc1cc(-c2ccccc2)ccn1	31	–	IC50 (Plasmodium falciparum): 91 µM; IC50 [4]: 0.97 µM; IC50 (Trypanosoma cruzi): 66 µM; IC50 (L6): 70 µM; IC50 (Leishmania donovani): > 124 µM
–	Cc1ccc(Br)cc1C(=O)Nc1ccccn1	–	< 10%	–
–	Cc1ccccc1C(=O)Nc1ncns1	–	< 10%	–
–	Cc1ccccc1C(=O)N(C)c1ccccn1	–	18%	–
2.1 µM	Cc1ccnc(NC(=O)c2ccccc2C)c1	> 37	–	IC50 (Plasmodium falciparum): 124 µM; IC50 [4]: 0.36 µM; solubility kinetic [5]: > 100 µg/mL; fraction unbound [6]: 0.299; CLint (Liver microsome): 129 µL/min/mg; logD [7]: 2.8; solubility kinetic [8]: 25 µg/mL (≈ 110 µM); IC50 (Trypanosoma cruzi): 173 µM; IC50 (L6): 146 µM; IC50 (Leishmania donovani): > 133 µM
–	Cc1ccccc1C(=O)Nc1cccc(-c2ccccc2)n1	–	33%	–
–	Cc1ccccc1C(=O)Nc1cccnn1	–	< 10%	–
–	Cc1ccccc1C(=O)Nc1cccc(C#CCC(C)C)n1	–	< 10%	–
5.7 µM	Cc1c(Br)cccc1C(=O)Nc1ccccn1	15	–	–
–	Cc1cccnc1C(=O)Nc1ccccn1	–	12%	–
–	Cc1ccccc1C(=O)Nc1ccc(Cl)cn1	–	< 10%	–
–	Cc1ccncc1C(=O)Nc1ccccn1	–	< 10%	–
–	Cc1ccccc1NC(=O)c1ccccn1	–	< 10%	–
2.3 µM	Cc1ccccc1C(=O)Nc1cc(C#N)ccn1	–	–	solubility kinetic [5]: 50 µg/mL (≈ 211 µM); fraction unbound [6]: 0.359; CLint (Liver microsome): 82 µL/min/mg; logD [7]: 2.8; solubility kinetic [8]: 25 µg/mL (≈ 105 µM)
–	O=C(Nc1ccccn1)c1ccccc1F	–	35%	–
